Measured values reported in ChEMBL document CHEMBL2375308, “Synthesis and selected immunological properties of substituted quino[3,2-b]benzo[1,4]thiazines” (Eur J Med Chem, 2013).

Columns and labels:
PBMC [1] = experiment: Antiproliferative activity against PHA-stimulated human PBMC at 10 ug/mL after 4 days by MTT assay relative to DMSO-treated control; assay type: functional
Method in brief: (§1)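 PBMC from one donor's heparinized blood, Ficoll gradient isolated, in RPMI-1640 with 10% FCS; 2 × 10⁵ cells/well. PHA added at […]; compounds from DMSO stock (10 mg/mL) diluted in medium; matching DMSO dilutions as control. Four-day culture, proliferation read by MTT colorimetry; percentage inhibition versus control.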

PBMC [2] = experiment: Inhibition of LPS-induced TNFalpha production in human PBMC at 5 ug/mL after overnight incubation relative to DMSO-treated control; assay type: functional
Method in brief: (§2)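 Single-donor venous blood diluted 10× in RPMI-1640, 1 mL aliquots, stimulated with LPS (E. coli O111:B4). Compounds added at […]; corresponding DMSO dilutions as controls. Overnight incubation, supernatants frozen at −20 °C, TNF-α measured by biological assay; percentage inhibition versus DMSO control.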

PBMC [3] = experiment: Antiproliferative activity against PHA-stimulated human PBMC at 50 ug/mL after 4 days by MTT assay relative to DMSO-treated control; assay type: functional; method in brief: as §1
PBMC [4] = experiment: Cytotoxicity against human PBMC cells at 50 ug/mL after 24 hrs by MTT assay relative to DMSO-treated control; assay type: cell-based
Method in brief: (§3)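 Ficoll-isolated PBMC ([…]) in supplemented RPMI-1640, 2 × 10⁵/well, cultured 24 h with the preparations at the indicated concentrations; compounds dissolved in DMSO (10 mg/mL stock) and diluted in medium.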

PBMC [5] = experiment: Inhibition of LPS-induced TNFalpha production in human PBMC at 25 ug/mL after overnight incubation relative to DMSO-treated control; assay type: functional; method in brief: as §2
PBMC [6] = experiment: Cytotoxicity against human PBMC cells at 10 ug/mL after 24 hrs by MTT assay relative to DMSO-treated control; assay type: cell-based; method in brief: as §3

Row | Compound | Activity (PBMC [1]) [%] | inhibition at 5 µg/mL (PBMC [2]) [%] | Activity (PBMC [3]) [%] | Activity (PBMC [4]) | inhibition at 25 µg/mL (PBMC [5]) [%] | Activity (PBMC [6])
1 | FC(F)(F)c1ccc2c(c1)Sc1cc3ccccc3nc1N2 | 24.9 | 51.1 | 61 | Non-toxic | -5.6 | Non-toxic
2 | CS(=O)(=O)NCCCN1c2ccccc2Sc2cc3ccccc3nc21 | 36.6 | 8.1 | 74.6 | Non-toxic | 60.6 | Non-toxic
3 | CSc1ccc2c(c1)Sc1cc3ccccc3nc1N2 | 0 | 22.5 | 2.9 | Non-toxic | 19.2 | Non-toxic
4 | CC(=O)NCCCN1c2ccccc2Sc2cc3ccccc3nc21 | 68.7 | -0.4 | 92.4 | 91.9% | 32.2 | Non-toxic
5 | FC(F)(F)c1cccc2c1Sc1cc3ccccc3nc1N2 | 2.3 | 74.9 | 13.6 | Non-toxic | -2.6 | 5%
6 | CS(=O)(=O)NCCCCN1c2ccccc2Sc2cc3ccccc3nc21 | 42.3 | 14 | 94.3 | Non-toxic | 42.3 | Non-toxic
7 | CC(=O)NCCCCN1c2ccccc2Sc2cc3ccccc3nc21 | 72.7 | 0 | 94.3 | Non-toxic | 20.2 | Non-toxic
8 | CCOC(=O)NCCCCN1c2ccc(SC)cc2Sc2cc3ccccc3nc21 | 44.3 | 50.9 | 27.8 | Non-toxic | 33.1 | Non-toxic
9 | CS(=O)(=O)NCCCN1c2ccc(Cl)cc2Sc2cc3ccccc3nc21 | 73.4 | 1.2 | 74.4 | Non-toxic | 30.5 | Non-toxic
10 | CSc1ccc2c(c1)Sc1cc3ccccc3nc1N2CCCNC(C)=O | 72.5 | 71.7 | 68.8 | Non-toxic | 64.5 | Non-toxic
11 | CCOC(=O)NCCCN1c2ccc(SC)cc2Sc2cc3ccccc3nc21 | 45.4 | 74.9 | 38.8 | Non-toxic | 70.1 | Non-toxic
12 | c1ccc2c(c1)Nc1nc3ccccc3cc1S2 | 7.1 | 25.6 | 14.4 | Non-toxic | 16.1 | Non-toxic
13 | Brc1cccc2c1Sc1cc3ccccc3nc1N2 | 0.1 | 13.6 | 16.4 | Non-toxic | 8.4 | Non-toxic
14 | Cc1ccc(S(=O)(=O)NCCCCN2c3ccccc3Sc3cc4ccccc4nc32)cc1 | 3.3 | 15.8 | 2.4 | Non-toxic | 12.5 | Non-toxic
15 | CSc1ccc2c(c1)Sc1cc3ccccc3nc1N2CCCCNC(C)=O | 54.7 | 46.8 | 42 | 7.9% | 60.4 | Non-toxic
16 | CS(=O)(=O)NCCCCN1c2ccc(Cl)cc2Sc2cc3ccccc3nc21 | 59.4 | -7.5 | 43.9 | Non-toxic | 24.5 | Non-toxic
17 | FC(F)(F)c1ccc2c(c1)Nc1nc3ccccc3cc1S2 | 21.7 | 72.3 | 0.3 | 21.5% | 48.8 | Non-toxic
18 | Brc1ccc2c(c1)Nc1nc3ccccc3cc1S2 | 4.3 | 11.2 | 20.6 | Non-toxic | -25 | Non-toxic
19 | CSc1ccc2c(c1)Sc1cc3ccccc3nc1N2CCCCNS(=O)(=O)c1ccc(C)cc1 | -5 | 70.4 | -34.7 | Non-toxic | 37.5 | Non-toxic

Row | Compound | Activity (PBMC [1]) [%] | inhibition at 5 µg/mL (PBMC [2]) [%] | Activity (PBMC [3]) [%] | Activity (PBMC [4]) | inhibition at 25 µg/mL (PBMC [5]) [%] | Activity (PBMC [6])
20 | CCOC(=O)NCCCCN1c2ccccc2Sc2cc3ccccc3nc21 | 73.9 | 0.2 | 83.7 | Non-toxic | 12.3 | Non-toxic
21 | Cc1ccc(S(=O)(=O)NCCCCN2c3ccc(Cl)cc3Sc3cc4ccccc4nc32)cc1 | 13.2 | 20.7 | 19.8 | Non-toxic | -12.7 | Non-toxic
22 | CSc1ccc2c(c1)Sc1cc3ccccc3nc1N2CCCCNS(C)(=O)=O | 53.3 | 72.8 | 62.7 | Non-toxic | 13.2 | Non-toxic
23 | O=C(NCCCl)NCCCCN1c2ccc(Cl)cc2Sc2cc3ccccc3nc21 | 98.4 | 54.8 | 94.6 | 86.3% | 56 | 19.2%
24 | Fc1ccc2c(c1)Sc1cc3ccccc3nc1N2 | 100 | – | – | – | – | 50%
25 | CSc1ccc2c(c1)Sc1cc3ccccc3nc1N2CCCNC(=O)NCCCl | 93 | 50.7 | 93.7 | 92.7% | 1 | Non-toxic
26 | CSc1ccc2c(c1)Sc1cc3ccccc3nc1N2CCN1CCCCC1 | 93.8 | 49.2 | 92 | 91.7% | 34.6 | 18%
27 | CCOC(=O)NCCCN1c2ccc(Cl)cc2Sc2cc3ccccc3nc21 | 45 | 10.3 | 60.4 | Non-toxic | 31.7 | Non-toxic
28 | CSc1ccc2c(c1)Sc1cc3ccccc3nc1N2CCCNS(=O)(=O)c1ccc(C)cc1 | -5.3 | 72.1 | -46.4 | Non-toxic | 20.8 | Non-toxic
29 | Clc1cccc2c1Sc1cc3ccccc3nc1N2 | 10.7 | 17 | 10.8 | 13% | 4.6 | Non-toxic
30 | Cc1ccc2c(c1)Sc1cc3ccccc3nc1N2 | -17.9 | 54.1 | -6.2 | 15.4% | 66.6 | 2.4%
31 | Clc1ccc2c(c1)Sc1cc3ccccc3nc1N2CCN1CCCCC1 | 96.3 | -70.5 | 98.2 | 83.8% | 56.7 | 19.2%
32 | Clc1ccc2c(c1)Nc1nc3ccccc3cc1S2 | 16.3 | -1.2 | 27.1 | Non-toxic | 19.2 | Non-toxic
33 | CC(=O)NCCCN1c2ccc(Cl)cc2Sc2cc3ccccc3nc21 | 50.8 | 11.4 | 58.3 | Non-toxic | 60.6 | Non-toxic
34 | CN1CCCCC1CCN1c2ccccc2Sc2cc3ccccc3nc21 (stereo not drawn) | -23.5 | 49.1 | 39.8 | 4.5% | 62.4 | Non-toxic
35 | CCOC(=O)NCCCN1c2ccccc2Sc2cc3ccccc3nc21 | 69.7 | 7.7 | 88.4 | Non-toxic | 14.1 | Non-toxic
36 | Brc1ccc2c(c1)Sc1cc3ccccc3nc1N2 | -9.7 | 16.2 | 19 | Non-toxic | 10.1 | Non-toxic
37 | O=C(NCCCl)NCCCN1c2ccccc2Sc2cc3ccccc3nc21 | 11.2 | 14.6 | 77.9 | Non-toxic | 5 | 8.5%
